Test results from ChEMBL document CHEMBL5360543, “Designed multiple ligands for the treatment of type 2 diabetes mellitus and its complications: Discovery of (5-arylidene-4-oxo-2-thioxothiazolidin-3-yl)alkanoic acids active as novel dual-targeted PTP1B/AKR1B1 inhibitors” (Eur J Med Chem, 2023).
Active and inactive are the calls of the source. No cut-off for these calls is given here.

How the values were obtained:
[1] = target: T1, Aldo-keto reductase family 1 member B1 (Homo sapiens, UniProt P15121); experiment: Inhibition of human recombinant AKR1B1 expressed in Escherichia coli BL21(DE3)pLysS using L-idose as substrate by NADPH oxidation based absorbance analysis
[2] = target: T2, Tyrosine-protein phosphatase non-receptor type 1 (Homo sapiens) (UniProt P18031); experiment: Inhibition of N-terminal polyHis-tagged human PTP1B1 (1 to 303 residues) expressed in Escherichia coli BL21(DE3)pLysS assessed as enzyme residual activity using pNPP as substrate at 5 uM by spectrophotometric analysis
T2 sequence (whole entry): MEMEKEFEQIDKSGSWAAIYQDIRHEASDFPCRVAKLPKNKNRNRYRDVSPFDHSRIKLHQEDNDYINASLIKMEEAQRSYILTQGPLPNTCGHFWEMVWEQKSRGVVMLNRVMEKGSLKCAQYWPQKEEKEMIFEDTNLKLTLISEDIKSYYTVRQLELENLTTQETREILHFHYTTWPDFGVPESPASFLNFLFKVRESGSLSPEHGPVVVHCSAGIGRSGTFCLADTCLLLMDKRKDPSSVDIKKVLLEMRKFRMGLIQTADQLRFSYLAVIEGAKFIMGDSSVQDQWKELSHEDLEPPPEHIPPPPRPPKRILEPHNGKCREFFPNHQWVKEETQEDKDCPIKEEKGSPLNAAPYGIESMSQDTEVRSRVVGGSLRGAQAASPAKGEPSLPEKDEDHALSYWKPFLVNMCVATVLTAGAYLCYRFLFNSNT
Procedure, shortened: (§1)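 His-tagged human PTP1B (1–303) from E. coli BL21(DE3)pLysS, assayed in 0.075 M β,β-dimethylglutarate pH 7.0 with 1 mM EDTA, 0.1 mM DTT and pNPP. Reaction stopped with 0.1 M KOH; p-nitrophenol read at 400 nm. IC50 from 15–16 inhibitor concentrations in triplicate, normalized to control, fitted by nonlinear regression. Single-point residual activity at 5 µM.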

[3] = target: T3, Tyrosine-protein phosphatase non-receptor type 1 (Homo sapiens, UniProt P18031); experiment: Inhibition of N-terminal polyHis-tagged human PTP1B1 (1 to 303 residues) expressed in Escherichia coli BL21(DE3)pLysS using pNPP as substrate by spectrophotometric analysis; procedure, shortened: as §1
T3 sequence (P18031 whole entry): T2 sequence (whole entry)

[4] = target: T4, Tyrosine-protein phosphatase non-receptor type 2 (Homo sapiens, UniProt P17706); experiment: Inhibition of N-terminal polyHis-tagged human recombinant TC-PTPb (1 to 415 residues) expressed in Escherichia coli BL21(DE3)pLysS
T4 sequence (P17706 whole entry): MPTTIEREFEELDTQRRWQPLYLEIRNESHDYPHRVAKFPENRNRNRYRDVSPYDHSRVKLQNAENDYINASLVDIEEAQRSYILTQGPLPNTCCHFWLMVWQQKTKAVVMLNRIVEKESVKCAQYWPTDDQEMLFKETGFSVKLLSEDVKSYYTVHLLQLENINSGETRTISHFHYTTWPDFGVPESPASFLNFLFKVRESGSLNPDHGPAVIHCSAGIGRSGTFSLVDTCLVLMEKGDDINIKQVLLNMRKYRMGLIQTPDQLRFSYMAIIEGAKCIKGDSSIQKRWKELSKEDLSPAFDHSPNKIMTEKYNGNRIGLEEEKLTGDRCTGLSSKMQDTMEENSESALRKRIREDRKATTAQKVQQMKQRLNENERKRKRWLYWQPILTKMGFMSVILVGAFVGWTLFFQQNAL

Homo sapiens = organism: Homo sapiens; experiment: Selectivity index, ratio of IC50 for inhibition of N-terminal polyHis-tagged human recombinant TC-PTPb (1 to 415 residues) expressed in Escherichia coli BL21(DE3)pLysS to IC50 for inhibition of N-terminal polyHis-tagged human PTP1B1 (1 to 303 residues) expressed in Escherichia coli BL21(DE3)pLysS
[5] = target: T2, Tyrosine-protein phosphatase non-receptor type 1 (Homo sapiens); experiment: Reversible inhibition of N-terminal polyHis-tagged human PTP1B1 (1 to 303 residues) expressed in Escherichia coli BL21(DE3)pLysS using pNPP as substrate pretreated with enzyme for 60 mins followed by 400-fold dilution with buffer containing substrate and measured after 15 mins by spectrophotometric analysis; conditions: time 75.0 min
Procedure, shortened: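 PTP1B incubated 60 min at 37 °C with saturating inhibitor, then diluted 400-fold into assay buffer containing 2.5 mM pNPP. Stopped after 15 min with 0.2 M KOH; absorbance read at 400 nm. Normalized to enzyme diluted with DMSO; mean ± SEM (n = 3).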

[6] = target: T1, Aldo-keto reductase family 1 member B1; experiment: Reversible inhibition of human recombinant AKR1B1 expressed in Escherichia coli BL21(DE3)pLysS assessed as recovery of enzyme activity using L-idose as substrate measured after extensive dialysis by NADPH oxidation based absorbance analysis; parameters: scale not given: the % may be the effect or the level left
[7] = target: T3, Tyrosine-protein phosphatase non-receptor type 1; experiment: Non-competitive inhibition of N-terminal polyHis-tagged human PTP1B1 (1 to 303 residues) expressed in Escherichia coli BL21(DE3)pLysS assessed as apparent dissociation constant for EI complex using pNPP as substrate by Lineweaver-Burk plot analysis
Procedure, shortened: (§2)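 PTP1B initial pNPP hydrolysis rates measured at seven pNPP concentrations (0.5–25 mM) and at least three inhibitor concentrations, in triplicate. Data fitted to Michaelis–Menten; KM and Vmax dependence on inhibitor analysed by Lineweaver–Burk plots.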

[8] = target: T3, Tyrosine-protein phosphatase non-receptor type 1; experiment: Non-competitive inhibition of N-terminal polyHis-tagged human PTP1B1 (1 to 303 residues) expressed in Escherichia coli BL21(DE3)pLysS assessed as apparent dissociation constant for ESI complex using pNPP as substrate by Lineweaver-Burk plot analysis; procedure, shortened: as §2
[9] = target: T1, Aldo-keto reductase family 1 member B1; experiment: Mixed non-competitive inhibition of human recombinant AKR1B1 expressed in Escherichia coli BL21(DE3)pLysS assessed as apparent dissociation constant for EI complex using L-idose as substrate by secondary plot analysis
Procedure, shortened: (§3)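 AKR1B1 rates measured at varied L-idose concentrations with and without several inhibitor concentrations, then Lineweaver–Burk analysis. […] Tight binders fitted with the Morrison equation, KM for L-idose taken as 3.8 mM. At least three independent experiments.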

[10] = target: T1, Aldo-keto reductase family 1 member B1; experiment: Mixed non-competitive inhibition of human recombinant AKR1B1 expressed in Escherichia coli BL21(DE3)pLysS assessed as apparent dissociation constant for ESI complex using L-idose as substrate by secondary plot analysis; procedure, shortened: as §3
[11] = target: T1, Aldo-keto reductase family 1 member B1; experiment: Ratio of Ki for human recombinant AKR1B1 expressed in Escherichia coli BL21(DE3)pLysS assessed as apparent dissociation constant for EI complex to Ki for human recombinant AKR1B1 expressed in Escherichia coli BL21(DE3)pLysS assessed as apparent dissociation constant for ESI complex; procedure, shortened: as §3
C2C12 = experiment: Cytotoxicity against mouse C2C12 cells assessed as reduction in cell viability at 20 uM incubated for 24 hrs by MTT assay; format: toxicity, cell-based; conditions: c2c12, 24 h
Procedure, shortened: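 C2C12 myoblasts were differentiated for 96 h in DMEM with 2% horse serum, then held 24 h in complete medium with 20 µM compound, DMSO vehicle as control. MTT 0.5 mg/mL was added, cells lysed in DMSO, absorbance read, and values normalized to vehicle. Quadruplicate, mean ± SD (n = 4).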

[12] = target: T5, Tyrosine-protein phosphatase non-receptor type 1 (Mus musculus) (UniProt P35821); experiment: Inhibition of PTP1B in mouse C2C12 cells assessed as increase in Akt phosphorylation by measuring increase in ratio of pAkt to Akt at 20 uM treated for 15 mins by western blot analysis; format: cell-based
T5 sequence (whole entry): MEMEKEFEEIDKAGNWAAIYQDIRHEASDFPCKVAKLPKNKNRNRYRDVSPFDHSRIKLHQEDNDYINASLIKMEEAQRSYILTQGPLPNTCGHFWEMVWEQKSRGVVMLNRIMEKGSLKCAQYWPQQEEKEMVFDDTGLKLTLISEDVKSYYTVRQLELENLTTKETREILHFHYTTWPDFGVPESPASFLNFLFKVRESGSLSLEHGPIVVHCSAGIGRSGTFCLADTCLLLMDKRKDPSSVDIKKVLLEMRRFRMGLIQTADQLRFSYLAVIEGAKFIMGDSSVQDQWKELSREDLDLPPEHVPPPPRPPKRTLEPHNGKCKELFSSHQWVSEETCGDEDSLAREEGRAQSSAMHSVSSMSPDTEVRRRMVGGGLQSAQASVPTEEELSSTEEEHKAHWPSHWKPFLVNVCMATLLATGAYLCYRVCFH
Procedure, shortened: (§4)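 C2C12 cells starved 24 h, then given 10 nM insulin, 20 µM compound, or both, for 15 min. Washed in cold PBS, lysed in 1X Laemmli buffer, run on SDS-PAGE, blotted to PVDF. Probed with antibodies to phospho-Akt and total Akt, with actin as loading control. Bands quantified; triplicate, mean ± SD (n = 3).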

[13] = target: T5, Tyrosine-protein phosphatase non-receptor type 1 (Mus musculus); experiment: Inhibition of PTP1B in mouse C2C12 cells assessed as potentiation of insulin-induced Akt phosphorylation by measuring increase in ratio of pAkt to Akt at 20 uM treated for 15 mins in presence of insulin by western blot analysis; format: cell-based; procedure, shortened: as §4

Q: How did the IC50 [1] turn out when `O=C(O)CCN1C(=O)/C(=C/c2ccc(OCCCOc3ccccc3)cc2)SC1=S` was run?
A: 3900 nM

Q: What about the Activity [2] of the same compound?
A: 74.4%

Q: With `O=C(O)CCN1C(=O)/C(=C/c2cccc(OCCCOc3ccccc3)c2)SC1=S` as the compound, how does the IC50 [1] read?
A: 2100 nM

Q: What about the Activity [2] of the same compound?
A: 77%

Q: `O=C(O)CN1C(=O)/C(=C/c2cccc(OCCCc3ccccc3)c2)SC1=S` was tested. Which IC50 [1] did it give?
A: 50 nM

Q: And the Activity [2]?
A: 81%

Q: Which IC50 [1] does the source give for `O=C(O)CN1C(=O)/C(=C/c2ccc(OCCCCc3ccccc3)cc2)SC1=S` here?
A: 330 nM

Q: What about the IC50 [3] of the same compound?
A: 4 µM

Q: What about the IC50 [4] of the same compound?
A: 193 µM

Q: And the Ratio IC50 (Homo sapiens)?
A: 48

Q: And the inhibition [5]?
A: Active

Q: What about the Activity [6] of the same compound?
A: > 90%

Q: And the Ki [7]?
A: 12.1 µM

Q: And the Ki [8]?
A: 17.5 µM

Q: And the Ki [9]?
A: 1300 nM

Q: And the Ki [10]?
A: 410 nM

Q: What about the Ratio Ki [11] of the same compound?
A: 2

Q: What about the Activity (C2C12) of the same compound?
A: Non-Toxic

Q: What about the inhibition [12] of the same compound?
A: inactive

Q: And the inhibition [13]?
A: inactive

Q: Which results are given for `O=C(O)CN1C(=O)/C(=C/c2cccc(OCCCOc3ccccc3)c2)SC1=S`?
A: IC50 [1]: 80 nM; Activity [2]: 100%

Q: For `O=C(O)CCN1C(=O)/C(=C/c2ccc(OCCCc3ccccc3)cc2)SC1=S`, which IC50 [1] is on record?
A: 38200 nM

Q: And the Activity [2]?
A: 99.8%
